This is an account of results in ChEMBL document CHEMBL3576859, “Novel benzamide-based histamine h3 receptor antagonists: the identification of two candidates for clinical development” (ACS Med Chem Lett, 2015).

Bounds are passed on as bounds.

Data set [1] has as its target Voltage-gated inwardly rectifying potassium channel KCNH2 (Homo sapiens, UniProt Q12809). The data set is described as follows: Displacement of [3H]-astemizole from human ERG expressed in HEK293 cells after 60 mins by scintillation counting analysis. Type of data set: cell-based. (In general: In a radioligand displacement assay an active substance lowers the binding of a labelled ligand.)

Data set [2] can be described thus: Volume of distribution at steady state in Sprague-Dawley rat. Type of data set: ADME, organism-based. The conditions noted are these: in vivo, read-out: Vdss.
Data set [3] can be described thus: Half life in Sprague-Dawley rat at 1 mg/kg, iv. The format is ADME, organism-based. The conditions noted are these: in vivo.
The nature of data set [4]: Oral bioavailability in Sprague-Dawley rat at 10 mg/kg. Type of data set: ADME, organism-based. The conditions noted are these: in vivo.
Data set [5] can be described thus: Clearance in Sprague-Dawley rat. The format is ADME, organism-based. As to conditions: in vivo; call rule not given here.
In another data set the target is Histamine H3 receptor (Homo sapiens, UniProt Q9Y5N1). The data set is described as follows: Displacement of N-[3H]methylhistamine from human histamine H3 receptor expressed in human SK-N-MC cells after 45 mins. Type of data set: cell-based.
Histamine H3 receptor, sequence (Q9Y5N1 whole entry): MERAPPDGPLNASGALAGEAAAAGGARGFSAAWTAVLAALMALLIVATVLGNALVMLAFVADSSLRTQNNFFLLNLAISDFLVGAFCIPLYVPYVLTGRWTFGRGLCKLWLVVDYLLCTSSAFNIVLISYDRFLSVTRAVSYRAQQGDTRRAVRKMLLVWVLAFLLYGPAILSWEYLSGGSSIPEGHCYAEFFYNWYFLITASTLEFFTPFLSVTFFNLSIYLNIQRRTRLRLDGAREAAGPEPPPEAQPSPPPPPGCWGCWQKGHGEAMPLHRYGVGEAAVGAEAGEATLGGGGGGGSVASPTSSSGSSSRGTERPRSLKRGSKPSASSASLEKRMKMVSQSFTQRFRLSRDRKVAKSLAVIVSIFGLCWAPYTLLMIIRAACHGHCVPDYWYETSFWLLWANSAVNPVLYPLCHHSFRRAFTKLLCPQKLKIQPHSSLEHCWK
The nature of data set [6]: Drug uptake in Sprague-Dawley rat brain at 3 mg/kg, po measured at 1 hr. Type of data set: ADME, organism-based. As to conditions: read-out: Drug uptake. The procedure, abridged:
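Rats dosed orally at 3 mg/kg. Brain drug concentration (μM) measured at 1 h post-dose.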

The next data set has as its system Rattus norvegicus. As to the kind of experiment: Ex vivo histamine H3 receptor occupancy in Sprague-Dawley rat striatum at 3 mg/kg, po measured at 1 hr by autoradiographic analysis. The format is functional. The essentials:
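After a 3 mg/kg oral dose in rats, ex vivo H3 receptor occupancy was determined by autoradiography at 1 h. Values are mean ± SD.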

Data set [7] in a line: Metabolic stability in Sprague-Dawley rat liver microsomes assessed as compound remaining at 1 uM after 15 mins. Type of data set: ADME. As to conditions: read-out: Stability. The procedure, abridged:
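Rat liver microsomes incubated with compound for 15 min. Stability expressed as percent of parent remaining.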
(In general: Microsomes from liver hold many membrane-bound enzymes, among them those of drug oxidation.)

A short description of data set [8]: Metabolic stability in human liver microsomes assessed as compound remaining at 1 uM after 15 mins. Type of data set: ADME. The conditions noted are these: read-out: Stability. The procedure, abridged: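 Compound incubated with human liver microsomes for 15 min. Read-out is percent parent remaining.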
Data set [9] deals with Voltage-gated L-type calcium channel (Rattus norvegicus, UniProt P22002+Q02485+P27732). As to the kind of experiment: Binding affinity to rat L-type calcium channel at 1 uM.
Data set [10] can be described thus: Apparent permeability across basolateral to apical side in human Caco2 cells at 10 uM […] by LC/MS/MS analysis. Type of data set: ADME, cell-based. As to conditions: Caco-2. The essentials: (§1)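 Caco-2 monolayer permeability measured in both directions, apical-to-basolateral and basolateral-to-apical. Reported as P_app (×10−⁶ cm/s), given as A−B/B−A pairs.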

The nature of data set [11]: Apparent permeability across apical to basolateral side in human Caco2 cells at 10 uM after 60 mins by LC/MS/MS analysis. Type of data set: ADME, cell-based. As to conditions: Caco-2. The procedure, abridged: as §1

Voltage-gated inwardly rectifying potassium channel KCNH2, sequence (Q12809 whole entry): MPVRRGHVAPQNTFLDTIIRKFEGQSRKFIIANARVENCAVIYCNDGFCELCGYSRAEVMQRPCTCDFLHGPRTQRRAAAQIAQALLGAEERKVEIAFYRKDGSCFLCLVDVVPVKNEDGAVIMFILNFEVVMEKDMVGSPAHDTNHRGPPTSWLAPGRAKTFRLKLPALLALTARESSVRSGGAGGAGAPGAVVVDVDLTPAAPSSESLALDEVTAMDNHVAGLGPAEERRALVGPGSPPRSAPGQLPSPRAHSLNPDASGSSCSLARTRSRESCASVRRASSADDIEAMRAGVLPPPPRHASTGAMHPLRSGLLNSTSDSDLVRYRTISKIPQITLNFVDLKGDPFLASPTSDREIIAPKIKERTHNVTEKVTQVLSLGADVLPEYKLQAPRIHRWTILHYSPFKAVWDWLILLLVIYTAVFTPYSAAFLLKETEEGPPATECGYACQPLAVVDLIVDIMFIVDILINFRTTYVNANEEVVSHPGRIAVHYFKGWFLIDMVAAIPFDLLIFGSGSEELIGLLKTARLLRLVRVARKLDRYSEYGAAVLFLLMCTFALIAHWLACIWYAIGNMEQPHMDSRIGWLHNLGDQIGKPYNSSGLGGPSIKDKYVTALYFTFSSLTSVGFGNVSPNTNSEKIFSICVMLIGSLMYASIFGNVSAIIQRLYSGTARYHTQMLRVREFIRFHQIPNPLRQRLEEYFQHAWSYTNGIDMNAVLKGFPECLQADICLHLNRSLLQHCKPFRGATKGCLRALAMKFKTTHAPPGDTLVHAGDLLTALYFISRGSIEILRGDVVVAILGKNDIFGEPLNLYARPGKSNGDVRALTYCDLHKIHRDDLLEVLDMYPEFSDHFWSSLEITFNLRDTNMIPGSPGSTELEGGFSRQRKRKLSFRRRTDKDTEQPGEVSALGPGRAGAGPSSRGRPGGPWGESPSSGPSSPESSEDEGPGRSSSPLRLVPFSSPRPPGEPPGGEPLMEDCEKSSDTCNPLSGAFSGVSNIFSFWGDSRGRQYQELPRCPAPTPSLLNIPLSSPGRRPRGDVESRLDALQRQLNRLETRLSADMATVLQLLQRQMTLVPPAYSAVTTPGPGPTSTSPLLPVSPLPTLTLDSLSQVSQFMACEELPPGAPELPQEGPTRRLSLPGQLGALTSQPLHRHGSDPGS

By IC50 is commonly meant the concentration that inhibits the measured activity by half. Read a low IC50 as higher potency. What is called half-life is the time in which the quantity being followed falls by half. Low readings indicate fast loss, high ones slow loss. The bioavailability is the share of a dose that reaches the circulation, judged against a reference dose that is usually intravenous. What is called clearance is a measure of how efficiently the substance is removed, as volume per time. `O=C(c1ccc(CN2CCC(F)CC2)cc1)N1CCN(C2CCC2)CC1`: in data set [1], the IC50 was over 10000 nM. In addition, in data set [2], the Vd turned out to be 20.3 L/kg. In [3], this molecule had a half-life of 2.1 h. The molecule also yielded a bioavailability in data set [4] of 31%. This molecule also came in with a clearance in data set [5] of 113 mL/min/kg.

By Ki is commonly meant the dissociation constant of the complex between target and ligand, obtained from inhibition or displacement. Consider `CC(C)N1CCN(C(=O)c2ccc(CN3CCC(F)CC3)cc2)CC1`, for which the Vd in data set [2] was 29.2 L/kg. In addition, on Histamine H3 receptor, the Ki was determined as 1.5 nM. Also, the half-life in data set [3] was 7.6 h. Moreover, in [6], the concentration at 1 h was 1820 nM. Besides, in the data set with Rattus norvegicus, the Occ was found to be 92%. In addition, the remaining at 0.25 h, 1 µM in [7] turned out to be 50%; in data set [8], 84.8%. In [4], this molecule gave a bioavailability of 17%. In data set [5], this molecule returned a clearance of 44.2 mL/min/kg.

As for `O=C(c1ccc(CN2CCC(F)CC2)cc1)N1CCN(C2CC2)CC1`, the half-inhibitory concentration (IC50) in data set [1] is over 10000 nM. Besides, the Vd in [2] is 3.9 L/kg. Moreover, the half-life in [3] was 1.1 h. Also, in data set [6], the concentration at 1 h came out at 540 nM. In the data set on Rattus norvegicus, this molecule had an Occ of 25%. In addition, the remaining at 0.25 h, 1 µM in [7] was determined as 26.8%; in data set [8], 83.6%. The molecule further registered a bioavailability in data set [4] of 14%. Besides, the clearance in [5] stood at 41.4 mL/min/kg.

In general, Papp B→A refers to how fast a substance crosses the layer from the basolateral side. For orientation: Papp A→B means how fast a substance crosses the layer from the apical side. For the molecule `O=C(c1ccc(CN2CCOCC2)cc1)N1CCN(C2CCC2)CC1`, the IC50 in [1] was over 10000 nM. The Vd in [2] came to 6.4 L/kg. Moreover, affinity on Histamine H3 receptor was put at a Ki of 1.3 nM. For the same molecule, the half-life in [3] was 2.1 h. The Activity entry in data set [9] is listed as “Not Active”. In data set [6], the concentration at 1 h worked out at 8100 nM. Also, in data set [10], the basolateral-to-apical permeability (Papp B→A) at 10 µM was determined as 22.4 ×10⁻⁶ cm/s. The Occ in the data set on Rattus norvegicus was 96%. In addition, the figures for the remaining at 0.25 h, 1 µM in [7] and in data set [8] were 49.6% and 85.4%, respectively. Moreover, the Papp A→B at 1 h, 10 µM in [11] is 71.2 ×10⁻⁶ cm/s. This molecule also gave a bioavailability in data set [4] of 85%. The molecule also displayed a clearance in data set [5] of 34.9 mL/min/kg.
